Activity calls are given as the source filed them. No cut-off for these calls is given here.
Key:
A549 [1] = assay: Cytotoxicity against human A549 cells after 48 hrs by alamar blue assay; assay type: functional, cell-based; conditions: A549, 48 h
A549 [2] = assay: Induction of apoptosis in human A549 cells assessed as increase of Bax protein level at 5 uM after 36 hrs by Western blotting; assay type: functional, cell-based
Summary of the method: (§1)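 A549 cells exposed 0-10 μM or 0.1% DMSO for 36 h; lysed in SDS sample buffer, boiled, SDS-PAGE, PVDF transfer, blocked in 5% milk PBST, primary antibody overnight, HRP secondary with chemiluminescence. Probed for pro-caspase 3, pro-caspase 9, PARP, Bcl-2, Bax, Bak, actin. One of three repeats shown.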

A549 [3] = assay: Induction of apoptosis in human A549 cells assessed as blockade of sub-G1 phase increase at 5 uM after 36 hrs using propidium iodide staining by flow cytometry in presence of 4,4'-diisothiocyano- 2,2'-stilbenedisulfonic acid; assay type: functional, cell-based
Summary of the method: (§2)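 Ethanol-fixed cells stained with RNase (200 μg/mL) and PI (10 μg/mL) 30 min; sub-G1 population by flow cytometry on ≥10 000 cells; mean ± SE of three experiments.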

A549 [4] = assay: Induction of apoptosis in human A549 cells assessed as loss of mitochondrial cytochrome c at 5 uM after up to 48 hrs by Western blotting; assay type: functional, cell-based
Summary of the method: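 A549 cells treated 5 μM or 0.1% DMSO for 36 or 48 h. Cells homogenized in sucrose/HEPES buffer A on ice, then spun at 750g twice and 10000g for 60 min at 4 °C; pellet taken as mitochondrial fraction, supernatant as cytosolic. Cytochrome c in each fraction by Western blot. One of three repeats shown.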

A549 [5] = assay: Induction of apoptosis in human A549 cells assessed as increase in DNA breaks at 5 uM after 24 hrs by flow cytometry based TUNEL assay; assay type: functional
Summary of the method: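 A549 cells exposed to 5 μM for various times. 5 × 10^5 cells fixed in 1% paraformaldehyde and 70% ethanol, TdT reaction with DIG-dUTP 30 min at 37 °C, anti-DIG-fluorescein 30 min in the dark, then PI (5 μg/mL) plus RNase A (100 μg/mL) 30 min; fluorescence by flow cytometry. One of three repeats shown.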

A549 [6] = assay: Induction of apoptosis in human A549 cells assessed as decrease of procaspase-3 level after 36 hrs by Western blotting; assay type: functional, cell-based; summary of the method: as §1
A549 [7] = assay: Antitumor activity against human A549 cells xenografted in BALB/c nude mouse assessed as increase in activated caspase-3 protein expression in tumor at 3 mg/kg, sc qd for 5 days by immunohistochemistry; assay type: functional, organism-based; set-up: dose 3 mg/kg
Summary of the method: (§3)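 Female athymic BALB/c nu/nu mice, 6-8 weeks, 18-22 g; 1 × 10^7 A549 cells implanted sc on back. At 80-120 mm3 tumors, randomized (six per group, day 0); daily sc dosing days 0-4 in 20% Tween 80/saline, >1.5 cm from tumor; vehicle controls. Tumor L and W measured to day 21-28; TV = (L × W2)/2, RTV = TVn/TV0. Activated caspase-3 immunohistochemistry on formalin-fixed paraffin tumor sections (day 28 after inoculation).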

Mus musculus [8] = assay: Toxicity in human A549 cells xenografted BALB/c nude mouse assessed as histological changes in brain at 3 mg/kg, sc qd for 5 days; assay type: organism-based; set-up: dose 3 mg/kg, route subcutaneous; conditions: in vivo, 120 h
Summary of the method: (§4)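 Xenograft setting: female athymic BALB/c nu/nu mice bearing sc A549 tumors (80-120 mm3 at day 0), six per group, daily sc dosing days 0-4 in 20% Tween 80 in saline; vehicle controls. Body weight recorded three times weekly up to days 21-28. Brain, liver and kidney fixed in 4% formalin, paraffin-embedded and sectioned for histology.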

Mus musculus [9] = assay: Toxicity in human A549 cells xenografted BALB/c nude mouse assessed as histological changes in liver at 3 mg/kg, sc qd for 5 days; assay type: organism-based; set-up: dose 3 mg/kg, route subcutaneous; conditions: in vivo, 120 h; summary of the method: as §4
Mus musculus [10] = assay: Toxicity in human A549 cells xenografted BALB/c nude mouse assessed as histological changes in kidney at 3 mg/kg, sc qd for 5 days; assay type: organism-based; set-up: dose 3 mg/kg, route subcutaneous; conditions: in vivo, 120 h; summary of the method: as §4
A549 [11] = assay: Cell cycle arrest in human A549 cells assessed as accumulation at sub-G1 phase after 48 hrs using propidium iodide staining by flow cytometry; assay type: functional, cell-based
Summary of the method: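 A549 cells treated 0-5 μM (0.31-5 μM) or 0.1% DMSO vehicle for 48 h. 5 × 10^5 cells fixed in 70% ethanol on ice ≥2 h, stained with RNase (200 μg/mL) and PI (10 μg/mL) 30 min at room temperature; sub-G1 fraction by flow cytometry, ≥10 000 cells per sample; mean ± SE of three experiments.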

A549 [12] = assay: Induction of apoptosis in human A549 cells assessed as cleavage of PARP at 5 uM after 36 hrs by Western blotting; assay type: functional, cell-based
A549 [13] = assay: Induction of apoptosis in human A549 cells assessed as increase of p53 protein level at 5 uM after 8 hrs by Western blotting; assay type: functional, cell-based
Summary of the method: (§5)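 A549 cells given 5 μM or 0.1% DMSO for 0-16 h; SDS lysates run on SDS-PAGE, transferred to PVDF, blocked in 5% milk PBST, primary antibody overnight, HRP secondary and chemiluminescence. p53, p21 and actin probed; one of three repeats shown.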

A549 [14] = assay: Induction of apoptosis in human A549 cells assessed as decrease of procaspase-9 level after 36 hrs by Western blotting; assay type: functional, cell-based; summary of the method: as §1
A549 [15] = assay: Induction of apoptosis in human A549 cells assessed as increase of Bak protein level at 5 uM after 36 hrs by Western blotting; assay type: functional, cell-based; summary of the method: as §1
Mus musculus [16] = assay: Toxicity in human A549 cells xenografted BALB/c nude mouse assessed as change in body weight at 3 mg/kg, sc qd for 5 days; assay type: organism-based; set-up: dose 3 mg/kg, route subcutaneous; conditions: in vivo, 120 h; summary of the method: as §4
A549 [17] = assay: Induction of apoptosis in human A549 cells assessed as loss of mitochondria membrane potential at 5 uM after up to 48 hrs using 3,3'-diethyloxacarbocyanine iodide staining by flow cytometry; assay type: functional, cell-based
Summary of the method: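 A549 cells treated with 5 μM or 0.1% DMSO for indicated times; 5 × 10^5 cells stained with 50 nM DiOC2(3), 15 min, 37 °C, dark, washed in cold PBS. Flow cytometry, excitation 488 nm, emission 525 nm (FL-1); low-uptake cells scored as mitochondrial damage against untreated controls. One of three repeats shown.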

A549 [18] = assay: Induction of apoptosis in human A549 cells assessed as blockade of sub-G1 phase increase at 5 uM after 36 hrs using propidium iodide staining by flow cytometry in presence of N-acetyl-cysteine; assay type: functional, cell-based; summary of the method: as §2
A549 [19] = assay: Antitumor activity against human A549 cells xenografted in BALB/c nude mouse assessed as inhibition of tumor growth at 3 mg/kg, sc qd for 5 days; assay type: functional, organism-based; set-up: dose 3 mg/kg; summary of the method: as §3
A549 [20] = assay: Induction of apoptosis in human A549 cells assessed as increase of p53 protein level at 5 uM after 2 hrs by Western blotting; assay type: functional, cell-based; summary of the method: as §5
A549 [21] = assay: Induction of apoptosis in human A549 cells assessed as reduction of Bcl-2 protein level at 5 uM after 36 hrs by Western blotting; assay type: functional, cell-based; summary of the method: as §1
A549 [22] = assay: Induction of apoptosis in human A549 cells assessed as cleavage of caspase-8 at 5 uM after 36 hrs by Western blotting; assay type: functional, cell-based
A549 [23] = assay: Induction of autophagy in human A549 cells assessed as acridine orange stain incorporation at 5 uM after 24 hrs by fluorescence microscopic analysis; assay type: functional, cell-based
A549 [24] = assay: Induction of apoptosis in human A549 cells assessed as blockade of sub-G1 phase increase at 5 uM after 36 hrs using propidium iodide staining by flow cytometry in presence of Z-VAD-fmk; assay type: functional, cell-based; summary of the method: as §2
[25] = Cytotoxicity against human BEAS2B cells uo to 80 uM after 48 hrs by alamar blue assay; assay type: cell-based; conditions: beas-2b
Summary of the method: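 Beas-2b cells seeded at 5000/well in RPMI 1640 + 10% FBS, 24 h at 37 °C, 5% CO2; then treated 0-80 μM in triplicate per concentration, 0.1% DMSO final, 48 h. Viability read by Alamar Blue per manufacturer's protocol; mean ± SE of three separate experiments.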

Question: For `COc1cc(/C=C/C=C/C=C/C=C/c2sccc2Cl)oc(=O)c1C`, which IC50 (A549 [1]) is on record?
Answer: > 20 µM

Question: For `COc1cc(/C=C/C=C/C=C/C=C/c2c(Cl)ccn2S(C)(=O)=O)oc(=O)c1C`, which IC50 (A549 [1]) is on record?
Answer: > 20 µM

Question: Which IC50 (A549 [1]) does the source give for `CC\C(=C/C=C/C=C/C=C/c1[nH]ccc1Cl)c1cc(OC)c(C)c(=O)o1` here?
Answer: 5.6 µM

Question: With `C/C=C/C=C/C=C/C=C/c1cc(OC)c(C)c(=O)o1` as the compound, how does the IC50 (A549 [1]) read?
Answer: > 20 µM

Question: For `COc1cc(/C=C/C=C/C=C/C=C/c2ccccc2Cl)oc(=O)c1C`, which IC50 (A549 [1]) is on record?
Answer: > 20 µM

Question: With `COc1cc(/C=C/C=C/C=C/C=C/c2sccc2Cl)oc(=O)c1` as the compound, how does the IC50 (A549 [1]) read?
Answer: > 20 µM

Question: Which IC50 (A549 [1]) does the source give for `CCCCc1c(OC)cc(/C=C/C=C/C=C/C=C/c2[nH]ccc2Cl)oc1=O` here?
Answer: 5 µM

Question: Which IC50 (A549 [1]) does the source give for `COc1cc(/C=C/C=C/C=C/C=C/c2[nH]ccc2Cl)oc(=O)c1C` [AUXARCONJUGATIN A] here?
Answer: 1.2 µM

Question: Which IC50 (A549 [1]) does the source give for `O=c1cc(O)cc(/C=C/C=C/C=C/C=C/c2[nH]ccc2Cl)o1` here?
Answer: > 20 µM

Question: With `COc1cc(/C(C)=C/C=C/C=C/C=C/c2[nH]ccc2Cl)oc(=O)c1` as the compound, how does the IC50 (A549 [1]) read?
Answer: 2.5 µM

Question: Which IC50 (A549 [1]) does the source give for `COc1cc(/C(C)=C/C=C/C=C/C=C/c2[nH]ccc2Cl)oc(=O)c1C` here?
Answer: 5.2 µM

Question: Which results are given for `CCCCc1c(OC)cc(/C(C)=C/C=C/C=C/C=C/c2[nH]ccc2Cl)oc1=O`?
Answer: Activity (A549 [2]): inactive; Activity (A549 [3]): inactive; IC50 (A549 [1]): 0.01 µM; Activity (A549 [4]): Active; Activity (A549 [5]): 47%; Activity (A549 [6]): Dose-dependent effect; Activity (A549 [7]): Active; Activity (Mus musculus [8]): Non-toxic; Activity (Mus musculus [9]): Non-toxic; Activity (Mus musculus [10]): Non-toxic; Activity (A549 [11]): Dose-dependent effect; Activity (A549 [12]): Active; Activity (A549 [13]): Active; Activity (A549 [14]): Dose-dependent effect; Activity (A549 [15]): Active; Activity (Mus musculus [16]): Non-toxic; Activity (A549 [17]): Active; Activity (A549 [18]): inactive; Activity (A549 [19]): Active; Activity (A549 [20]): Active; Activity (A549 [21]): Active; Activity (A549 [22]): inactive; Activity (A549 [23]): inactive; Activity (A549 [24]): Active; Activity [25]: Non-toxic

Question: Which IC50 (A549 [1]) does the source give for `COc1cc(/C=C/C=C/C=C/C=C/c2cccc(Cl)c2)oc(=O)c1C` here?
Answer: > 20 µM

Question: Which IC50 (A549 [1]) does the source give for `Cc1c(O)cc(/C=C/C=C/C=C/C=C/c2[nH]ccc2Cl)oc1=O` here?
Answer: > 20 µM

Question: For `COc1cc(/C=C/C=C/C=C/C=C/c2[nH]ccc2Cl)oc(=O)c1` [AUXARCONJUGATIN B], which Activity (A549 [2]) is on record?
Answer: inactive

Question: And the Activity (A549 [3])?
Answer: inactive

Question: And the IC50 (A549 [1])?
Answer: 0.6 µM

Question: What about the Activity (A549 [4]) of the same compound?
Answer: Active

Question: What about the Activity (A549 [5]) of the same compound?
Answer: 42%

Question: And the Activity (A549 [6])?
Answer: Dose-dependent effect

Question: What about the Activity (A549 [11]) of the same compound?
Answer: Dose-dependent effect

Question: What about the Activity (A549 [12]) of the same compound?
Answer: Active

Question: And the Activity (A549 [14])?
Answer: Dose-dependent effect

Question: And the Activity (A549 [15])?
Answer: Active

Question: What about the Activity (A549 [17]) of the same compound?
Answer: Active

Question: What about the Activity (A549 [18]) of the same compound?
Answer: inactive

Question: And the Activity (A549 [21])?
Answer: Active

Question: And the Activity (A549 [22])?
Answer: inactive

Question: What about the Activity (A549 [23]) of the same compound?
Answer: inactive

Question: And the Activity (A549 [24])?
Answer: Active

Question: And the Activity [25]?
Answer: Non-toxic

Source: ChEMBL document CHEMBL1269005, “Synthesis and biological evaluation of polyenylpyrrole derivatives as anticancer agents acting through caspases-dependent apoptosis” (J Med Chem, 2010)
